Entries after “also recorded” stand apart in the source; their conditions may differ.
Assays:
[1] = target: α-glucosidase from S. cerevisiae E.C. 3.2.1.20 (Saccharomyces cerevisiae, UniProt P53341); experiment: Inhibition of α-glucosidase activity in vitro; type: biochemical; settings: for inhibition at 10 µM: read-out: %inhibition (10 μM)
α-glucosidase = α-glucosidase (Saccharomyces cerevisiae, UniProt P53341); experiment: Enzyme kinetic study; type: biochemical; settings: for inhibition mode: Lineweaver–Burk plots, Km increased, Vmax unaffected
Outline: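 S. cerevisiae α-glucosidase solution (0.1 U/mL) and pNPG substrate solution (1 mM) prepared in […] pH 6.9 phosphate buffer. Enzyme preincubated with test compound (DMSO stock) for 10 min at 37 °C, then substrate added for 20 min at 37 °C. Stopped with 1 M Na2CO3, read at 405 nm. Lineweaver–Burk plots at several inhibitor concentrations; Ki from secondary replot of slope versus concentration.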

Chain of α-glucosidase from S. cerevisiae E.C. 3.2.1.20 (P53341 whole entry): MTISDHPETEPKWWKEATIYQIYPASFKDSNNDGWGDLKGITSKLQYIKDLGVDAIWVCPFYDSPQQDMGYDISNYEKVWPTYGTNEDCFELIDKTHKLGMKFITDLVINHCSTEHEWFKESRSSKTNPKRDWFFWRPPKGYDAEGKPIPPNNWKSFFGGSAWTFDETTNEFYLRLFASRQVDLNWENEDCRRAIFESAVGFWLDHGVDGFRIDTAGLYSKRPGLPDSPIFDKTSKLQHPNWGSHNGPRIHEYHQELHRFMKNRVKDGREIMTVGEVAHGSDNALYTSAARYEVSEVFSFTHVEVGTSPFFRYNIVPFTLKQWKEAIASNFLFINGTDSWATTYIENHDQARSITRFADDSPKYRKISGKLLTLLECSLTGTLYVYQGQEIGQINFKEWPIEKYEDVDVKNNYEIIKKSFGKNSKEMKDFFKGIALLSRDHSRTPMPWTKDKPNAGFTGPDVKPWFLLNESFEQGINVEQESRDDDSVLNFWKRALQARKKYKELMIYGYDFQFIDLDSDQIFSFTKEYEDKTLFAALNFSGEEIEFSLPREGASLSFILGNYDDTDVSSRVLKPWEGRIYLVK
Chain of α-glucosidase (P53341 whole entry): as above

SMILES | IC50 [1] [µM] | other results
O=c1cc(O)c2ccccc2o1 [4-hydroxycoumarin] | > 200 | 
O=c1oc2ccccc2c(O)c1C(c1ccc(F)c(Br)c1)c1c(O)c2ccccc2oc1=O [Compound 11, 3,3′-((3-Bromo-4-fluorophenyl)methylene)bis(4-hydroxy-2H-chromen-2-one)] | 2.89 ± 0.25 | 
CCCCOc1c(Br)cc(C(c2c(O)c3ccccc3oc2=O)c2c(O)c3ccccc3oc2=O)cc1Br [Compound 18, 3,3′-((3,5-Dibromo-4-butoxyphenyl)methylene)bis(4-hydroxy-2H-chromen-2-one)] |  | Ki (α-glucosidase): 3.93 µM; inhibition mode (α-glucosidase): competitive inhibition; also recorded: competitive binding mode; inhibition at 10 µM [1]: 99.67 ± 0.42%
O=c1oc2ccccc2c(O)c1C(c1ccccc1)c1c(O)c2ccccc2oc1=O [Compound 1, 3,3′-(Phenylmethylene)bis(4-hydroxy-2H-chromen-2-one)] | 30.8 ± 1.25 | 
COc1cc(C(c2c(O)c3ccccc3oc2=O)c2c(O)c3ccccc3oc2=O)cc(Br)c1O [Compound 16, 3,3′-((3-Bromo-4-hydroxy-5-methoxyphenyl)methylene)bis(4-hydroxy-2H-chromen-2-one)] | 5.1 ± 0.18 | 
O=c1oc2ccccc2c(O)c1C(c1cccc([N+](=O)[O-])c1)c1c(O)c2ccccc2oc1=O [Compound 9, 3,3′-((3-Nitrophenyl)methylene)bis(4-hydroxy-2H-chromen-2-one)] | 14.8 ± 0.32 | 
O=c1oc2ccccc2c(O)c1C(c1ccc(Cl)cc1)c1c(O)c2ccccc2oc1=O [Compound 4, 3,3′-((4-Chlorophenyl)methylene)bis(4-hydroxy-2H-chromen-2-one)] | 3.19 ± 0.41 | 
O=c1oc2ccccc2c(O)c1C(c1ccccc1Cl)c1c(O)c2ccccc2oc1=O [Compound 2, 3,3′-((2-Chlorophenyl)methylene)bis(4-hydroxy-2H-chromen-2-one)] | 8.12 ± 0.59 | 
O=c1oc2ccccc2c(O)c1C(c1ccc(Br)cc1)c1c(O)c2ccccc2oc1=O [Compound 6, 3,3′-((4-Bromophenyl)methylene)bis(4-hydroxy-2H-chromen-2-one)] | 2.95 ± 0.05 | 
CCCCCCCCOc1c(Br)cc(C(c2c(O)c3ccccc3oc2=O)c2c(O)c3ccccc3oc2=O)cc1Br [Compound 19, 3,3′-((3,5-Dibromo-4-(octyloxy)phenyl)methylene)bis(4-hydroxy-2H-chromen-2-one)] |  | Ki (α-glucosidase): 1.8 µM; inhibition mode (α-glucosidase): competitive inhibition; inhibition at 10 µM [1]: 98.95 ± 0.26%
O=c1oc2ccccc2c(O)c1C(c1ccc(F)cc1)c1c(O)c2ccccc2oc1=O [Compound 5, 3,3′-((4-Fluorophenyl)methylene)bis(4-hydroxy-2H-chromen-2-one)] | 12.31 ± 0.08 | 
O=c1oc2ccccc2c(O)c1C(c1ccc(Br)c([N+](=O)[O-])c1)c1c(O)c2ccccc2oc1=O [Compound 10, 3,3′-((4-Bromo-3-nitrophenyl)methylene)bis(4-hydroxy-2H-chromen-2-one)] | 3.41 ± 0.17 | 
COc1cc(C(c2c(O)c3ccccc3oc2=O)c2c(O)c3ccccc3oc2=O)ccc1O [Compound 15, 3,3′-((4-Hydroxy-3-methoxyphenyl)methylene)bis(4-hydroxy-2H-chromen-2-one)] | 15.2 ± 0.45 | 
O=c1oc2ccccc2c(O)c1C(c1ccc(Cl)cc1Cl)c1c(O)c2ccccc2oc1=O [Compound 7, 3,3′-((2,4-Dichlorophenyl)methylene)bis(4-hydroxy-2H-chromen-2-one)] | 3.15 ± 0.31 | 
O=c1oc2ccccc2c(O)c1C(c1ccc(Cl)c(Cl)c1)c1c(O)c2ccccc2oc1=O [Compound 8, 3,3′-((3,4-Dichlorophenyl)methylene)bis(4-hydroxy-2H-chromen-2-one)] | 1.9 ± 0.14 | 
COc1ccc(C(c2c(O)c3ccccc3oc2=O)c2c(O)c3ccccc3oc2=O)cc1Br [Compound 13, 3,3′-((3-Bromo-4-methoxyphenyl)methylene)bis(4-hydroxy-2H-chromen-2-one)] | 3.8 ± 0.05 | 
O=c1oc2ccccc2c(O)c1C(c1cccc(Cl)c1)c1c(O)c2ccccc2oc1=O [Compound 3, 3,3′-((3-Chlorophenyl)methylene)bis(4-hydroxy-2H-chromen-2-one)] | 6.06 ± 0.06 | 
COc1c(Br)cc(C(c2c(O)c3ccccc3oc2=O)c2c(O)c3ccccc3oc2=O)cc1Br [Compound 17, 3,3′-((3,5-Dibromo-4-methoxyphenyl)methylene)bis(4-hydroxy-2H-chromen-2-one)] |  | Ki (α-glucosidase): 4.81 µM; inhibition at 10 µM [1]: 99.77 ± 0.49%
O=c1oc2ccccc2c(O)c1C(c1cc(Br)c(O)c(Br)c1)c1c(O)c2ccccc2oc1=O [Compound 14, 3,3′-((3,5-Dibromo-4-hydroxyphenyl)methylene)bis(4-hydroxy-2H-chromen-2-one)] | 2.38 ± 0.24 | 
O=c1oc2ccccc2c(O)c1C(c1ccc(O)c(Br)c1)c1c(O)c2ccccc2oc1=O [Compound 12, 3,3′-((3-Bromo-4-hydroxyphenyl)methylene)bis(4-hydroxy-2H-chromen-2-one)] | 4.15 ± 0.06 | 

Reference: article PMC10373460 (ACS Omega, 2023)
